Data on 16 compounds can be found in ChEMBL document CHEMBL1132963, “Structure-based design of potent, amidine-derived inhibitors of factor Xa: evaluation of selectivity, anticoagulant activity, and antithrombotic activity” (2000).

Assay [1] deals with Coagulation factor X (Homo sapiens) (UniProt P00742). The experiment in a line: Apparent association constant against human Coagulation factor X. The method, boiled down: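 Human fXa at 3.2 nM final in Tris/NaCl buffer pH 7.4 with HSA; inhibitor added from MeOH in triplicate at four to eight concentrations, then chromogenic substrate (0.3 mM stock) to start hydrolysis, read at 405 nm. Free and bound enzyme taken from on-plate standard curves; apparent Kass = [Eb]/[Ef][Io − Ib] from concentrations giving 20–80% inhibition. At least 3 separate experiments averaged.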
Coagulation factor X (Homo sapiens), sequence (P00742 41-179 limits assumed): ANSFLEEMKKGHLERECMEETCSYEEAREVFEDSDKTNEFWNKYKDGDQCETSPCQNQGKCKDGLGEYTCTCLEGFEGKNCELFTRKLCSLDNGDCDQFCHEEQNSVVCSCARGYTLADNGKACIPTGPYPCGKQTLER
Coagulation factor X (Homo sapiens), sequence (P00742 235-488 limits assumed): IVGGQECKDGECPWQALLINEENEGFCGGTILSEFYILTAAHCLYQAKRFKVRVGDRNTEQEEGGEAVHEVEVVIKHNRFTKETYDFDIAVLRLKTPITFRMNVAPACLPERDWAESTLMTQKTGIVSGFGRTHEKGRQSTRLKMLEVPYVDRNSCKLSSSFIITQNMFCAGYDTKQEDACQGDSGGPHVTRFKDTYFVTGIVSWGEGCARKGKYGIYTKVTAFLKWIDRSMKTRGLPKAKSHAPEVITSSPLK

For assay [2], the target named is Vitamin K-dependent protein C (Homo sapiens) (UniProt P04070). Kind of assay: Tested for inhibition of activated protein C. An outline of the steps:
(§1)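 Apparent association constant from inhibition of chromogenic substrate hydrolysis read at 405 nm, using a single substrate concentration suited to each protease. Inhibitor dilutions done in triplicate at four to eight concentrations; Kass computed from free and bound enzyme at 20–80% inhibition. Mean of at least 3 separate experiments.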

The target in assay [3] is Prothrombin (Homo sapiens) (UniProt P00734). Kind of assay: Tested for inhibition of thrombin. An outline of the steps: as §1
Assay [4] has as its target Tissue-type plasminogen activator (Homo sapiens) (UniProt P00750). The experiment in a line: Tested for inhibition of Tissue type plasminogen activator. An outline of the steps: as §1
In assay [5] the target is Urokinase-type plasminogen activator (Homo sapiens) (UniProt P00749). Kind of assay: Tested for inhibition of Urokinase-type plasminogen activator. The method, boiled down: as §1
Assay [6] is described as follows: Compound required to double the time to clot formation in reconstituted human plasma, using activated partial thromboplastin time (APTT). In kind it is functional. An outline of the steps:
(§2)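 Reconstituted human plasma; clotting by activated partial thromboplastin time or prothrombin time. Value is the inhibitor concentration that doubles clotting time.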

The species named for another assay is Homo sapiens. The experiment in a line: Compound required to double the time to clot formation in reconstituted human plasma, using the prothromboplastin time (PT). In kind it is functional. An outline of the steps:
as §2

A further assay concerns the target T1, Trypsin II (Bos taurus) (UniProt Q29463).
T1 sequence (whole entry): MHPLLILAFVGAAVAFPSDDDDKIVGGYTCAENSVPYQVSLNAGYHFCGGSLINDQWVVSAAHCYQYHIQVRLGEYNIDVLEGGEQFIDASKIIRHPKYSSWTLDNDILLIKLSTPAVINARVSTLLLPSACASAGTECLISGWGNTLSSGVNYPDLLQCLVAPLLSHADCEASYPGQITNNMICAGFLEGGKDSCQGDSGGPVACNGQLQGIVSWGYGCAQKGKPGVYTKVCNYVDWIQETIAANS
Kind of assay: Tested for inhibition of trypsin. The method, boiled down:
as §1

A short description of assay [7]: Selectivity as the ratio of Kass value towards fXa to that of UK. The method, boiled down:
(§3)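 Ratio of fXa Kass to Kass for the second protease. Each Kass is an apparent association constant from chromogenic substrate hydrolysis kinetics at 405 nm, run at one substrate concentration per protease, in triplicate at four to eight inhibitor concentrations. Each value is the mean of at least 3 separate experiments.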

Assay [8] addresses Coagulation factor X (Homo sapiens) (UniProt P00742). Kind of assay: Selectivity as the ratio of Kass value towards fXa to that of aPC. The method, boiled down: as §3
Assay [9] in a line: Selectivity as the ratio of Kass value towards fXa to that of tissue plasminogen activator. An outline of the steps:
as §3

Assay [10] has as its target Thrombin and coagulation factor X (Homo sapiens) (UniProt P00734+P00742). The experiment in a line: Selectivity as the ratio of Kass value towards fXa to that of thrombin. In kind it is protein assay. The method, boiled down: as §3
The nature of assay [11]: Selectivity as the ratio of Kass value towards fXa to that of trypsin. The method, boiled down: as §3
In assay [12] the target is Plasminogen (Homo sapiens) (UniProt P00747). Kind of assay: Tested for inhibition of plasmin.
Plasminogen (Homo sapiens), sequence (P00747 whole entry, looked up): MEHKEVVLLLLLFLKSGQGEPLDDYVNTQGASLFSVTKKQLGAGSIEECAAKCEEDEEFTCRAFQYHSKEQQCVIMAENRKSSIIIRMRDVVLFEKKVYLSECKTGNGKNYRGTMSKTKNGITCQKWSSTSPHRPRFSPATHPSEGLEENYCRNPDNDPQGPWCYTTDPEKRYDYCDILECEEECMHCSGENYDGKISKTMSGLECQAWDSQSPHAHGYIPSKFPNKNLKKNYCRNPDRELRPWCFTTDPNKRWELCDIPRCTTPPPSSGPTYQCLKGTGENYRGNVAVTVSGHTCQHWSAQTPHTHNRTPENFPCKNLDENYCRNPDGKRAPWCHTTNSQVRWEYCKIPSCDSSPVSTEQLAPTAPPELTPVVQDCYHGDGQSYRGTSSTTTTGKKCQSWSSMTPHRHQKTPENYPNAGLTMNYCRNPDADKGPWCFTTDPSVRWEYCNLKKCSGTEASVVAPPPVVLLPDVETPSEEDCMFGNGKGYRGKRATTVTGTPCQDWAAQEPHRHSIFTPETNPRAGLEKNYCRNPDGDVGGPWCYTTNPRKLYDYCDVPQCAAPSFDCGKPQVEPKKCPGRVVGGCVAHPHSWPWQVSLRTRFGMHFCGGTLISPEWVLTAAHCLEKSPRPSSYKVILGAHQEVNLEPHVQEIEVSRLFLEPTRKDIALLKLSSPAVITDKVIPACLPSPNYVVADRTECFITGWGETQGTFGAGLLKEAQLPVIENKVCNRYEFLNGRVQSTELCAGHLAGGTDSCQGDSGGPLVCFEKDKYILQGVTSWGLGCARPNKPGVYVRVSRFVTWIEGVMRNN
For assay [13], the system named is Plasminogen and coagulation factor X (Homo sapiens). The experiment in a line: Selectivity as the ratio of Kass value towards fXa to that of plasmin.

The structures appear in SMILES notation.

Thrombin and coagulation factor X (Homo sapiens), sequence (P00742 whole entry, looked up, other chains not shown): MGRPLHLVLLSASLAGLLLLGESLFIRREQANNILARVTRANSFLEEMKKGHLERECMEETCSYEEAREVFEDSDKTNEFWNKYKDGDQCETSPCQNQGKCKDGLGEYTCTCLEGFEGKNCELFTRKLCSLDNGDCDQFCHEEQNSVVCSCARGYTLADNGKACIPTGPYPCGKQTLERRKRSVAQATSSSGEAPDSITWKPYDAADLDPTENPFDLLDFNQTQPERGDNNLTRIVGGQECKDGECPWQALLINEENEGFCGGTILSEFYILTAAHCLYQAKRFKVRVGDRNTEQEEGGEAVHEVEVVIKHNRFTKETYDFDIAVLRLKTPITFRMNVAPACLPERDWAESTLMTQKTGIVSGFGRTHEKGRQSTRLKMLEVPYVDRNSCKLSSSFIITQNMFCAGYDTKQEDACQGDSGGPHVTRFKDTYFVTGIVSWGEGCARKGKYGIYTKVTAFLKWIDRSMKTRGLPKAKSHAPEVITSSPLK
Vitamin K-dependent protein C (Homo sapiens), sequence (P04070 43-197 limits assumed): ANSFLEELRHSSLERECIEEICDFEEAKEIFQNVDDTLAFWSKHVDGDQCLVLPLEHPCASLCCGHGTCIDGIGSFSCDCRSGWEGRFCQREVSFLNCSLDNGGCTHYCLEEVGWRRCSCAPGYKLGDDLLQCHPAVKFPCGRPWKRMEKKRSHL
Vitamin K-dependent protein C (Homo sapiens), sequence (P04070 212-461 limits assumed): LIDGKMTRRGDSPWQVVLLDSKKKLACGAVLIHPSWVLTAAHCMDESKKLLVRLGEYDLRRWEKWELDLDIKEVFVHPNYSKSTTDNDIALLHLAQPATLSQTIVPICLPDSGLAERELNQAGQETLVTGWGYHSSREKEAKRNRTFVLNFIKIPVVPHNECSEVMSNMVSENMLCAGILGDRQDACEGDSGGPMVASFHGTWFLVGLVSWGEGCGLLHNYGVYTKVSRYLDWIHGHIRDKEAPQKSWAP
Tissue-type plasminogen activator (Homo sapiens), sequence (P00750 36-562 limits assumed): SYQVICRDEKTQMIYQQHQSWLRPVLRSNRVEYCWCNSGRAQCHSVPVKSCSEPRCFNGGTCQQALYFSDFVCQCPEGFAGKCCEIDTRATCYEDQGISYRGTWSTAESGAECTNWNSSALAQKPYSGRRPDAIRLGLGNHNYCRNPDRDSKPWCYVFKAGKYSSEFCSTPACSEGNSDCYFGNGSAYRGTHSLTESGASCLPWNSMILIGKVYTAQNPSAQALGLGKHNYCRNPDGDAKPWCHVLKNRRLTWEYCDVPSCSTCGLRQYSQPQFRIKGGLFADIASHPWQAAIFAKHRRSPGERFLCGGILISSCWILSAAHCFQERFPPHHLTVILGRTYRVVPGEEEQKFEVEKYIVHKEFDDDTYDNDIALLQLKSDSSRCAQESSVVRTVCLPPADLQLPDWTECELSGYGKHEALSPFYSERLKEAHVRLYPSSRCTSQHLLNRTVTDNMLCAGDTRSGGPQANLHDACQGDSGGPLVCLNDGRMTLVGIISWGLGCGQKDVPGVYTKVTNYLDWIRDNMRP

`CC(C)(C)c1ccc(C(=O)Nc2ccccc2C(=O)Nc2cccc(C(=N)N)c2)cc1`: in [1], the K ass was 3.5e+06 l M-1.

As for `CC(C)(C)c1ccc(C(=O)Nc2cc(C(=O)O)ccc2NC(=O)c2cccc(C(=N)N)c2)cc1`, the K ass was 13000 l M-1 in assay [2]; 650000 l M-1 in [3]; 4000 l M-1 in [4]; 1000 l M-1 in assay [5]; 1.2e+07 l M-1 on Trypsin II (Bos taurus); 73000 l M-1 in [12]. Moreover, the results for the Activity (in assay [6]; in the assay filed under Homo sapiens) were 0.72 µM and 0.83 µM, respectively. Also, the Ratio in [7] came to 470000; in [8], 36000; in [9] it was 120000; in assay [10] it was 720; in assay [11], 390; in [13] it was 6400.

Consider `CC(C)c1ccc(C(=O)Nc2ccccc2NC(=O)c2cccc(C(=N)N)c2)cc1`, for which, in assay [1], the K ass is 1.8e+08 l M-1.

For `COc1ccc(C(=O)Nc2ccc(C(=N)N)cc2NC(=O)c2ccc(OC)cc2)cc1`, in assay [1], the K ass was 270000 l M-1.

As for `CC(C)(C)c1ccc(C(=O)Nc2ccsc2C(=O)Nc2cccc(C(=N)N)c2)cc1`, the K ass in assay [1] is 1.2e+07 l M-1.

For the compound `CC(C)(C)c1ccc(C(=O)Nc2ccccc2NC(=O)c2cccc(C(=N)N)c2)cc1`, the K ass in assay [2] was 2000 l M-1; in [1], 2.5e+08 l M-1; in [3], 3e+06 l M-1; in [4], 11000 l M-1; at Trypsin II (Bos taurus), 340000 l M-1; in assay [12], 6000 l M-1. Also, the Activity in assay [6] came to 0.67 µM; in the assay filed under Homo sapiens, 0.96 µM. Also, the Ratio is over 250000 in assay [7]; 13000 in [8]; 23000 in assay [9]; 83 in assay [10]; 740 in assay [11]; 42000 in assay [13].

As to `CC(C)(C)c1ccc(C(=O)Nc2ccc(C(=O)O)cc2NC(=O)c2cccc(C(=N)N)c2)cc1`, the K ass in assay [1] is 5.4e+07 l M-1.

For `COc1ccc(NC(=O)c2ccccc2NC(=O)c2cccc(C(=N)N)c2)cc1`, the K ass in [1] is 1.7e+06 l M-1.

As to `CC(C)c1ccc(C(=O)Nc2cc(O)ccc2NC(=O)c2cccc(C(=N)N)c2)cc1`, the K ass in assay [1] was 2.3e+08 l M-1.

As to `CC(C)c1ccc(C(=O)Nc2cc(OCC(=O)O)ccc2NC(=O)c2cccc(C(=N)N)c2)cc1`, the K ass in assay [2] was 14000 l M-1; in assay [1], 3.4e+08 l M-1; in assay [3] it was 800000 l M-1; in [4], 7000 l M-1; in [5] it was 1000 l M-1; at Trypsin II (Bos taurus) it was 2.5e+06 l M-1. For the same compound, the K ass in assay [12] is 39000 l M-1. Besides, the Ratio in assay [7] is 340000; in assay [8] it was 24000; in assay [9], 49000; in assay [10], 430; in [11], 140; in [13], 8700.

As for `COc1ccc(C(=O)Nc2ccccc2NC(=O)C2CCCN(C(=N)N)C2)cc1` (stereo not drawn), the K ass in [1] is 1e+06 l M-1.

With `CC(C)(C)c1ccc(C(=O)Nc2ccccc2NC(=O)C2CCCN(C(=N)N)C2)cc1` (stereo not drawn), the K ass in assay [1] was 1.2e+07 l M-1.

For `CCOC(=O)COc1ccc(NC(=O)c2cccc(C(=N)N)c2)c(NC(=O)c2ccc(C(C)C)cc2)c1`, the K ass in [1] was 1.6e+08 l M-1.

For `CCOc1ccc(C(=O)Nc2ccccc2NC(=O)c2cccc(C(=N)N)c2)cc1`, the K ass in assay [1] is 2.9e+07 l M-1.

In the case of `COc1ccc(C(=O)Nc2ccccc2NC(=O)c2cccc(C(=N)N)c2)cc1`, the K ass in [2] is 15000 l M-1; in [1] it was 1.4e+07 l M-1; in assay [3], 270000 l M-1; in assay [4], 20000 l M-1; in assay [5], 1000 l M-1; on Trypsin II (Bos taurus), 600000 l M-1. In addition, the K ass in assay [12] is 20000 l M-1. The Activity came out at 2 µM in assay [6] and 1.5 µM in the assay filed under Homo sapiens. For the same compound, the Ratio in assay [7] was determined as 15000; in assay [8], 1000; in assay [9], 750; in assay [10], 56; in assay [11] it was 25; in assay [13], 750.

With `COc1ccc(C(=O)Nc2ccccc2NC(=O)c2ccc(C(=N)N)cc2)cc1`, the K ass in assay [1] is 5.7e+06 l M-1.
